Our source for the ΔTm values is ChEMBL document CHEMBL1944596, “7,8-dichloro-1-oxo-β-carbolines as a versatile scaffold for the development of potent and selective kinase inhibitors with unusual binding modes” (J Med Chem, 2012).

As a reminder, the ΔTm is the change in melting temperature against a reference sample.

Experiment [1] has as its target TGF-beta receptor type-2 (Homo sapiens) (UniProt P37173). Briefly: Binding affinity to TGFBR2 assessed as change in thermal denaturation at 10 uM by thermal stability shift assay. In a few lines: (§1)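 Each compound was screened across a kinase panel by thermal stability shift assay. The read-out was the shift in protein melting temperature (ΔTm, in °C) relative to the unliganded kinase. A ΔTm of 4.0 °C served as the hit cutoff.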

Experiment [2] has as its target Dual specificity protein kinase CLK1 (Homo sapiens) (UniProt P49759). The experiment in a line: Binding affinity to CLK1 assessed as change in thermal denaturation at 10 uM by thermal stability shift assay. In outline:
as §1

For experiment [3], the target named is T1, Cyclin-G-associated kinase (Homo sapiens) (UniProt O14976).
T1 sequence (whole entry): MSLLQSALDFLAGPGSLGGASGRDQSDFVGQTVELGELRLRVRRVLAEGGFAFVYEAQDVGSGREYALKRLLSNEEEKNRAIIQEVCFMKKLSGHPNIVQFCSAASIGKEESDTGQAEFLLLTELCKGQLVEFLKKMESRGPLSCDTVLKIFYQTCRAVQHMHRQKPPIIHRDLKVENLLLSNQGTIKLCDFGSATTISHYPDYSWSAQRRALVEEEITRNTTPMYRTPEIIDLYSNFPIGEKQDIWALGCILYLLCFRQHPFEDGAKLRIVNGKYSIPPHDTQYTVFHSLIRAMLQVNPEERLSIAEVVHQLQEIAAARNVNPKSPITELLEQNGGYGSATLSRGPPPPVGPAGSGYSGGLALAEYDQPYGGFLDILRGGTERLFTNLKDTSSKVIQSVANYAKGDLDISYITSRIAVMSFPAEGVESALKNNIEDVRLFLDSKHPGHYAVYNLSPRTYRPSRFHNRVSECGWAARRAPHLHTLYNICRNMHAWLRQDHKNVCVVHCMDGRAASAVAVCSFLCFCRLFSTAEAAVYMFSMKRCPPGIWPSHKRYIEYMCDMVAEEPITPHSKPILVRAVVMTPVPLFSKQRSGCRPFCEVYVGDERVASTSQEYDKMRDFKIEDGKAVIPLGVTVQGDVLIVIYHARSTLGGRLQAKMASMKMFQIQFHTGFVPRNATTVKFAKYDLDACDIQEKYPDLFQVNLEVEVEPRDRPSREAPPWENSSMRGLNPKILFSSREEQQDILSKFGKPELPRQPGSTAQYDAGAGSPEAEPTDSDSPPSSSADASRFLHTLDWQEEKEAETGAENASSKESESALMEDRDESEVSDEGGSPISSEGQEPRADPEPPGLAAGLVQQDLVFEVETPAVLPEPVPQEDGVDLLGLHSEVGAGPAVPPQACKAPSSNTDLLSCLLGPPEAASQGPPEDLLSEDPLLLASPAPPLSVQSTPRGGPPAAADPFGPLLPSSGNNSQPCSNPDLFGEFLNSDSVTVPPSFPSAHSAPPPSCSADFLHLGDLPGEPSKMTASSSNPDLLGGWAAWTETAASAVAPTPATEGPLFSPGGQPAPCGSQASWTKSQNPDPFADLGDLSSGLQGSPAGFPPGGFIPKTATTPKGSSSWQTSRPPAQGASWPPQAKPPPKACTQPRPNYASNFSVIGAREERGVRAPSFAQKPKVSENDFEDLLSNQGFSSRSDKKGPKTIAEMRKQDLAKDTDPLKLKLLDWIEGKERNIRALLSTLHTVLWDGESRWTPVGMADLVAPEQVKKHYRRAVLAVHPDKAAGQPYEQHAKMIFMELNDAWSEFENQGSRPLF
The experiment in a line: Binding affinity to GAK assessed as change in thermal denaturation at 10 uM by thermal stability shift assay. In outline: as §1

In experiment [4] the target is Dual specificity protein kinase CLK4 (Homo sapiens) (UniProt Q9HAZ1). The experiment in a line: Binding affinity to CLK4 assessed as change in thermal denaturation at 10 uM by thermal stability shift assay. In outline:
as §1

The target in experiment [5] is Ribosomal protein S6 kinase alpha-1 (Homo sapiens) (UniProt Q15418). Briefly: Binding affinity to RSK1 assessed as change in thermal denaturation at 10 uM by thermal stability shift assay.
The target of experiment [6] is Glycogen synthase kinase-3 beta (Homo sapiens) (UniProt P49841). The experiment in a line: Binding affinity to GSK3-beta assessed as change in thermal denaturation at 10 uM by thermal stability shift assay. In a few lines: as §1
Chain of Glycogen synthase kinase-3 beta (Homo sapiens) (P49841 whole entry, looked up): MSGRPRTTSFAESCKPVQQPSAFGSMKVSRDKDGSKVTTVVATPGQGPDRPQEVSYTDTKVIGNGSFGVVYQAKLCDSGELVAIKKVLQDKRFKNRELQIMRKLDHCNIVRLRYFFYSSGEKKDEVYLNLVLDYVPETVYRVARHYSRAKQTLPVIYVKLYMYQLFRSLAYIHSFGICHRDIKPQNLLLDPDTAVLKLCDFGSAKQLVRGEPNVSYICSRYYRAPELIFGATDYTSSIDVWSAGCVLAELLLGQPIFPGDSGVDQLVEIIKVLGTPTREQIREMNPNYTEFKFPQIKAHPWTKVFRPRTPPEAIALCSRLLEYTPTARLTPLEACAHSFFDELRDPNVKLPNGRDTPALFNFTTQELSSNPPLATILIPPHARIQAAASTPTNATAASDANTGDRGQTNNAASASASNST
The target in experiment [7] is Death-associated protein kinase 3 (Homo sapiens) (UniProt O43293). Briefly: Binding affinity to N-terminus His6-tagged DAPK3 expressed in Escherichia coli BL21 (DE3) cells coexpressing pCOEX assessed as change in thermal denaturation at 10 uM by thermal stability shift assay. In outline:
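DAPK3 was expressed in E. coli grown in TB with kanamycin and chloramphenicol at 37 °C, cooled to 25 °C, and induced with 0.5 mM IPTG. Binding was read as thermal-shift ΔTm in °C.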

For experiment [8], the target named is Protein kinase C gamma type (Homo sapiens) (UniProt P05129). The experiment in a line: Binding affinity to PKCgamma assessed as change in thermal denaturation at 10 uM by thermal stability shift assay. In a few lines: as §1
In experiment [9] the target is Tyrosine-protein kinase Fes/Fps (Homo sapiens) (UniProt P07332). The experiment in a line: Binding affinity to FES assessed as change in thermal denaturation at 10 uM by thermal stability shift assay. In a few lines: as §1
Experiment [10] has as its target Serine/threonine-protein kinase 33 (Homo sapiens) (UniProt Q9BYT3). Briefly: Binding affinity to STK33 assessed as change in thermal denaturation at 10 uM by thermal stability shift assay. In a few lines:
as §1

For experiment [11], the target named is AP2-associated protein kinase 1 (Homo sapiens) (UniProt Q2M2I8). The experiment in a line: Binding affinity to AAK1 assessed as change in thermal denaturation at 10 uM by thermal stability shift assay. In outline:
as §1

The target in experiment [12] is BMP-2-inducible protein kinase (Homo sapiens) (UniProt Q9NSY1). Briefly: Binding affinity to BIKE assessed as change in thermal denaturation at 10 uM by thermal stability shift assay. In outline:
as §1

The target in experiment [13] is T2, cAMP-dependent protein kinase catalytic subunit PRKX (Homo sapiens) (UniProt P51817).
T2 sequence (whole entry): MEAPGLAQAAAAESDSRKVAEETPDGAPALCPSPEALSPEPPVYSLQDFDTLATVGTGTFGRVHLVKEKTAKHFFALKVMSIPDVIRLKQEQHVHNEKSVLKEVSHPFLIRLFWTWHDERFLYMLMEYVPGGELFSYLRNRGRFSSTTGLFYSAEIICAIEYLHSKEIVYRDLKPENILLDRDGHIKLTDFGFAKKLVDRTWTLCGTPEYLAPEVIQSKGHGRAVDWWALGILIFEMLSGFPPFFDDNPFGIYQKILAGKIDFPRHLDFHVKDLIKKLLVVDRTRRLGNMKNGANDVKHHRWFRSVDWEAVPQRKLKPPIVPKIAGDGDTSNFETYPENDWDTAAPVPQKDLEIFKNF
Briefly: Binding affinity to PRKX assessed as change in thermal denaturation at 10 uM by thermal stability shift assay. In a few lines: as §1

Experiment [14] deals with Serine/threonine-protein kinase pim-1 (Homo sapiens, UniProt P11309). The experiment in a line: Binding affinity to PIM1 assessed as change in thermal denaturation at 10 uM by thermal stability shift assay. In a few lines: as §1
Chain of Serine/threonine-protein kinase pim-1 (P11309 whole entry, looked up): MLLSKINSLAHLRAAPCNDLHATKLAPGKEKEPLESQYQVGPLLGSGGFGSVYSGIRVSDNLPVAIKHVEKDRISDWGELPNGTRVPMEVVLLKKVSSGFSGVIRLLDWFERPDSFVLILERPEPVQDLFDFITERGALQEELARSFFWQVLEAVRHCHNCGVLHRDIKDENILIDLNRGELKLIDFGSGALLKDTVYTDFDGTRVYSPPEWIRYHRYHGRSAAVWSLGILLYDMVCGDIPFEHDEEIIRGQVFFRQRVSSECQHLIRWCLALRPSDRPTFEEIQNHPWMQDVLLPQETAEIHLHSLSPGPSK

Chain of Serine/threonine-protein kinase 33 (Homo sapiens) (Q9BYT3 whole entry, looked up): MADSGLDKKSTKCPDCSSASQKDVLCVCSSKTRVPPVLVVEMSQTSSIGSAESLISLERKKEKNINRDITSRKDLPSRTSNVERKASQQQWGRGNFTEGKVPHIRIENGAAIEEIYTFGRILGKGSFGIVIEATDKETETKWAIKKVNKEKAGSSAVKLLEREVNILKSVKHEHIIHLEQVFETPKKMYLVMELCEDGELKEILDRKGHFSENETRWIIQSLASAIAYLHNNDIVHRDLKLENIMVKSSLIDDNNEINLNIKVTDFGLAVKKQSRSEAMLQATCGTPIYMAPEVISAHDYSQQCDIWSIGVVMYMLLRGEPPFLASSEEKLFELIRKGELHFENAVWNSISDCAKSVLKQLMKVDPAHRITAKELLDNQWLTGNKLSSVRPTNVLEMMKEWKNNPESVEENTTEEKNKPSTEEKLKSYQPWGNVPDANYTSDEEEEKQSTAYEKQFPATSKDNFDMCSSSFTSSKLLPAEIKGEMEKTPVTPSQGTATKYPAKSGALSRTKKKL
Chain of BMP-2-inducible protein kinase (Homo sapiens) (Q9NSY1 whole entry, looked up): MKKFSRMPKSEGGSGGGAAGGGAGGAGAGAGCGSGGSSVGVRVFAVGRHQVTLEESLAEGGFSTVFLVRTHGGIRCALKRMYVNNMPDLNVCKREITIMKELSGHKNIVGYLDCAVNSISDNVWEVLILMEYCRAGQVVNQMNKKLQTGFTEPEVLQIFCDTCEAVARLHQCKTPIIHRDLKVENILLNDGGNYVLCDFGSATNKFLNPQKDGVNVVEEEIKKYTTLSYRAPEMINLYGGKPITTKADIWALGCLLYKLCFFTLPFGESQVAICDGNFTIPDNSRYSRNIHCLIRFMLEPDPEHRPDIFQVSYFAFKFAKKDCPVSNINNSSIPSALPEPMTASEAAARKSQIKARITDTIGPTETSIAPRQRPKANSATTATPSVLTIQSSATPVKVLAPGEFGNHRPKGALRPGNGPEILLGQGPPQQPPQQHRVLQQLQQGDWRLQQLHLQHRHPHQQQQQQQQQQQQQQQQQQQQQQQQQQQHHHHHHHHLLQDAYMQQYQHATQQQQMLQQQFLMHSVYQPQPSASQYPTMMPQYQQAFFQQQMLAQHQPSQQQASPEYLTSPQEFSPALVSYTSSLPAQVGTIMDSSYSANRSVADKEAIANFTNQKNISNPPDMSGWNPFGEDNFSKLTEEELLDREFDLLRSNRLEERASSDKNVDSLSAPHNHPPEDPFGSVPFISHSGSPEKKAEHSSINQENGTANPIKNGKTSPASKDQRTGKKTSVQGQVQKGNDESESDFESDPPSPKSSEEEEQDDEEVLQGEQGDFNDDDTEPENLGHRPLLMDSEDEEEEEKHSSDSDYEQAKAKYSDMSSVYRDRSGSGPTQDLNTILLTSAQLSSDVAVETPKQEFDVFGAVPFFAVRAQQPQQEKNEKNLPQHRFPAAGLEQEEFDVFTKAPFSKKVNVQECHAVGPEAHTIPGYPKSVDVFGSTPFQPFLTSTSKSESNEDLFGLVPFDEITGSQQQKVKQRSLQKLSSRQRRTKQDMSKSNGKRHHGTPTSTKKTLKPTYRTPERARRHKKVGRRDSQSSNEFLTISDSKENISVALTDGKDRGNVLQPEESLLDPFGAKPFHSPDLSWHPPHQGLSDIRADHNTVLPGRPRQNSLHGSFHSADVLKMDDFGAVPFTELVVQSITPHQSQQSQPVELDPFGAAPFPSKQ
Chain of Dual specificity protein kinase CLK1 (Homo sapiens) (P49759 whole entry, looked up): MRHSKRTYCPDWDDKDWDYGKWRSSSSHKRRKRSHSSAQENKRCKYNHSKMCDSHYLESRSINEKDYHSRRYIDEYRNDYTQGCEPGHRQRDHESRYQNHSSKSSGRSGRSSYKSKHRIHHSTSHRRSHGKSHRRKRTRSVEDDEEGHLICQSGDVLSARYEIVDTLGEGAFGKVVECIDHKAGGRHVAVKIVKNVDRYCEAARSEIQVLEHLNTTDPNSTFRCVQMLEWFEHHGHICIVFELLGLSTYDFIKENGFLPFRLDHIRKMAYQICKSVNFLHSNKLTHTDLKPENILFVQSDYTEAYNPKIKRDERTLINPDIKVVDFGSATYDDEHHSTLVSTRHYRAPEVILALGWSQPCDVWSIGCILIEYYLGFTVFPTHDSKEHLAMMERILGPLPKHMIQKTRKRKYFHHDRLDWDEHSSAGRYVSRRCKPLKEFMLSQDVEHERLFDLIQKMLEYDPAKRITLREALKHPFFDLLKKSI
Chain of AP2-associated protein kinase 1 (Homo sapiens) (Q2M2I8 whole entry, looked up): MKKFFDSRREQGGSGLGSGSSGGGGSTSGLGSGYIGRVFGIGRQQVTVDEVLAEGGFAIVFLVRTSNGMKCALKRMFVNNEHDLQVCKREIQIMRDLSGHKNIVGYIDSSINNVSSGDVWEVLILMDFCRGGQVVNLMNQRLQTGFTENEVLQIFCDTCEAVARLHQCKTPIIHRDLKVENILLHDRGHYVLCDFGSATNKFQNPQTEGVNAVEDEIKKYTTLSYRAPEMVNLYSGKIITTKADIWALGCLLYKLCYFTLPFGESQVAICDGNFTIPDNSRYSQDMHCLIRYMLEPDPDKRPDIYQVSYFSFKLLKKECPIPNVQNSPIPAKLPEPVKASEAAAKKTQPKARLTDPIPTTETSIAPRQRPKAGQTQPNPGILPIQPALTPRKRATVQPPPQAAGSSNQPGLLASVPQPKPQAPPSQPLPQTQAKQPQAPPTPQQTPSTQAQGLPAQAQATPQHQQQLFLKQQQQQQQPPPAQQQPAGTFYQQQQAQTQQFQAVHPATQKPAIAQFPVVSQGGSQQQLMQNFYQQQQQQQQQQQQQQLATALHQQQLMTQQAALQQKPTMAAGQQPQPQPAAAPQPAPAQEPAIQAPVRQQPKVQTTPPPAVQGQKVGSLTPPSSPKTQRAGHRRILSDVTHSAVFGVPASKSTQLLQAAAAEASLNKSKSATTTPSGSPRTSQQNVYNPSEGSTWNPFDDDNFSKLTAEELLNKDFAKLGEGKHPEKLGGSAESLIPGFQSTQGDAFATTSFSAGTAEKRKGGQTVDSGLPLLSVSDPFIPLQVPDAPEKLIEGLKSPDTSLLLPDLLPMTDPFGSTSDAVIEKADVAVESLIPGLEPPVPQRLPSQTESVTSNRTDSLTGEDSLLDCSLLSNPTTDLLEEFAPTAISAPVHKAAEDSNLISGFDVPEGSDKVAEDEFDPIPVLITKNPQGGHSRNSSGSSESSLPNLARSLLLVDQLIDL
Chain of Dual specificity protein kinase CLK4 (Homo sapiens) (Q9HAZ1 whole entry, looked up): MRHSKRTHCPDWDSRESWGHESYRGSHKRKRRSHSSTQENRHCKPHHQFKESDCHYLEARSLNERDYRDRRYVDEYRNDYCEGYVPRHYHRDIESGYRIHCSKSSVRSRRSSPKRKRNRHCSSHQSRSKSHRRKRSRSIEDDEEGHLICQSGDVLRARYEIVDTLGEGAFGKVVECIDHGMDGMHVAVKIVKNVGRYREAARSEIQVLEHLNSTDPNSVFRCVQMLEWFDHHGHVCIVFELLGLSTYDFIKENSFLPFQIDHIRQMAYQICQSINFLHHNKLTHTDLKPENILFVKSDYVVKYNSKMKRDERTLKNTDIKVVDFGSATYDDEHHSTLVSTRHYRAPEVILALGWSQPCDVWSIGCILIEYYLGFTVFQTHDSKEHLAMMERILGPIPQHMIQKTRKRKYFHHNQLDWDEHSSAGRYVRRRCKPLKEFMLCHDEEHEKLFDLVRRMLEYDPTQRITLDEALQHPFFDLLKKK

On to `Cn1c2c(Cl)c(Cl)ccc2c2cc(N)[nH]c(=O)c21`, for which the ΔTm in [1] was found to be 7.9 °C; in experiment [2] it was 5.9 °C; in experiment [3] it was 4.3 °C; in experiment [4], 2.1 °C; in [5] it was 3.1 °C; in experiment [6], 2.9 °C. The ΔTm came to 2.6 °C in [7]; 0.2 °C in [8]; 0.4 °C in [9]; 0.4 °C in [10]; 2 °C in experiment [11]; 5.2 °C in [12]. Also, the ΔTm in experiment [13] was found to be 0.8 °C; in experiment [14], 4 °C.
On to `Cn1c2c(c3ccc(Cl)c(Cl)c31)C(C#N)C1(CCCC1)NC2=O` (stereo not drawn), for which the ΔTm in experiment [1] came out at 2.2 °C; in experiment [2], 4.8 °C; in experiment [3], 1.2 °C; in [4], 3.3 °C; in experiment [5] it was 0.5 °C; in experiment [6] it was 2.5 °C. Further, the ΔTm in experiment [7] is 1.5 °C; in [8] it was 0.5 °C; in experiment [9] it was 0 °C; in experiment [10], 0.2 °C; in experiment [11] it was 1.5 °C; in experiment [12], 1.3 °C. The ΔTm in experiment [13] came out at 0.7 °C; in [14], 3.8 °C.
Turning to `Cn1c2c(Cl)c(Cl)ccc2c2cn[nH]c(=O)c21`, the ΔTm in experiment [1] is 10.4 °C; in [2] it was 3.9 °C; in experiment [3] it was 1.6 °C; in experiment [4] it was 0.9 °C; in [5], 1.7 °C; in experiment [6] it was 4.6 °C. For the same compound, the ΔTm in experiment [7] came to 4 °C; in [8], 1.2 °C; in [9], 0.2 °C; in experiment [10], 1.2 °C; in experiment [11], 3.9 °C; in experiment [12], 5.3 °C. The ΔTm in experiment [13] amounted to 0.3 °C; in [14], 1.6 °C.
For the compound `CC1(C)NC(=O)c2[nH]c3c(Cl)c(Cl)ccc3c2C1C#N` (stereo not drawn), the ΔTm was 6.8 °C in [1]; 5.3 °C in experiment [2]; 2.5 °C in [3]; 4.9 °C in [4]; 1.4 °C in experiment [5]; 4.7 °C in [6]. Besides, the ΔTm in [7] was 2 °C; in experiment [8], 0.7 °C; in experiment [9] it was -0.2 °C; in [10] it was 1.1 °C; in [11], 1.1 °C; in experiment [12], 1.2 °C. Also, the ΔTm came out at 1.2 °C in experiment [13] and 3.5 °C in [14].
On to `Cn1c2c(c3ccc(Cl)c(Cl)c31)C(CN)C(C)(C)NC2=O` (racemic), for which the shift in melting temperature (ΔTm) in experiment [1] stood at 3 °C; in experiment [2] it was 5.1 °C; in [3], 0.7 °C; in experiment [4], 2.8 °C; in experiment [5], 0.4 °C; in experiment [6], 0.6 °C. In addition, the ΔTm in experiment [7] amounted to 3.6 °C; in experiment [8] it was 1.7 °C; in [9] it was 0.3 °C; in [10], 0.9 °C; in [11], 0.8 °C; in [12], 1.7 °C. Moreover, the ΔTm was determined as 3.3 °C in experiment [13] and 3.6 °C in experiment [14].
For the compound `CN1CCC2(CC1)NC(=O)c1c(c3ccc(Cl)c(Cl)c3n1C)C2C#N` (racemic), the ΔTm in experiment [1] was determined as 1.1 °C; in experiment [2] it was 5.7 °C; in [3], 0.8 °C; in experiment [4] it was 2.1 °C; in experiment [5], 0.5 °C; in experiment [6], 2.2 °C. For the same compound, the thermal shift (ΔTm) in experiment [7] stood at 6.3 °C; in experiment [8], 3.9 °C; in [9], 0.5 °C; in [10], 2.2 °C; in experiment [11] it was 0.9 °C; in [12] it was 0.8 °C. Besides, the figures for the ΔTm in experiment [13] and in [14] were 3.3 °C and 7.7 °C, respectively.
For `CC(=O)NCC1c2c(n(C)c3c(Cl)c(Cl)ccc23)C(=O)NC1(C)C` (racemic), the ΔTm in experiment [1] stood at 1.5 °C; in experiment [2], 2.6 °C; in experiment [3], 0.5 °C; in experiment [4], 1.4 °C; in experiment [5], 0.7 °C; in experiment [6], 0.2 °C. Further, the ΔTm worked out at 0.8 °C in experiment [7]; 0 °C in experiment [8]; 0.4 °C in experiment [9]; 0.3 °C in [10]; 0.2 °C in experiment [11]; 0.4 °C in experiment [12]. Further, the values for the ΔTm in experiment [13] and in experiment [14] were 0.7 °C and 1.1 °C, respectively.
